Test results as given in ChEMBL document CHEMBL1141929, “(2R)-4-oxo-4-[3-(trifluoromethyl)-5,6-dihydro[1,2,4]triazolo[4,3-a]pyrazin-7(8H)-yl]-1-(2,4,5-trifluorophenyl)butan-2-amine: a potent, orally active dipeptidyl peptidase IV inhibitor for the treatment of type 2 diabetes” (J Med Chem, 2005).
pIC50: −log10 of the molar value.

Legend:
Dipeptidyl peptidase 9 = Dipeptidyl peptidase 9 (Homo sapiens, UniProt Q86TI2); assay: In vitro inhibitory concentration was measured against dipeptidylpeptidase 9
Chain of Dipeptidyl peptidase 9 (Q86TI2 whole entry): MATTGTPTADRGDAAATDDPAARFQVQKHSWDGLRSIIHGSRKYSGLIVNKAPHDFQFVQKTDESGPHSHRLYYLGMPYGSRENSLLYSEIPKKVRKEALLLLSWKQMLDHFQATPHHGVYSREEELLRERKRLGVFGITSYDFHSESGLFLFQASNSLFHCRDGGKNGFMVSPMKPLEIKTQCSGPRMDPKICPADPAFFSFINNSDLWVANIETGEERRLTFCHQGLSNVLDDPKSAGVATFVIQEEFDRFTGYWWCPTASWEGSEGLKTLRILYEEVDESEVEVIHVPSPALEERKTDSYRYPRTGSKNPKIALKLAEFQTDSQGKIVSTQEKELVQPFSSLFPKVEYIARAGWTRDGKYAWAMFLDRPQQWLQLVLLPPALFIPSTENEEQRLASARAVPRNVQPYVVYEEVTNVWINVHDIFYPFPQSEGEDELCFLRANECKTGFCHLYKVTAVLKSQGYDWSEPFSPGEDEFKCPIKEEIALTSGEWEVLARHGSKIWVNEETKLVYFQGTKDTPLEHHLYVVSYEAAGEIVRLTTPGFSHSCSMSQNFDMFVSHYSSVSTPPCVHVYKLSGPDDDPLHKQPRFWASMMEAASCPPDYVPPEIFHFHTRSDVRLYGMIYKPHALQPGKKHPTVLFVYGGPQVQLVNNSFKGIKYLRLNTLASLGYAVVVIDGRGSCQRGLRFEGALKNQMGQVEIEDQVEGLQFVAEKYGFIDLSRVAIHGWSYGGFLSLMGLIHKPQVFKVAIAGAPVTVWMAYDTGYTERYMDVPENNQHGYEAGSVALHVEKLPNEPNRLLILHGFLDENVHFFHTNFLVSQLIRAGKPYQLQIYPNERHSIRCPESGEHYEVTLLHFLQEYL

Dipeptidyl peptidase 4 = Dipeptidyl peptidase 4 (Homo sapiens, UniProt P27487)
Chain of Dipeptidyl peptidase 4 (P27487 whole entry): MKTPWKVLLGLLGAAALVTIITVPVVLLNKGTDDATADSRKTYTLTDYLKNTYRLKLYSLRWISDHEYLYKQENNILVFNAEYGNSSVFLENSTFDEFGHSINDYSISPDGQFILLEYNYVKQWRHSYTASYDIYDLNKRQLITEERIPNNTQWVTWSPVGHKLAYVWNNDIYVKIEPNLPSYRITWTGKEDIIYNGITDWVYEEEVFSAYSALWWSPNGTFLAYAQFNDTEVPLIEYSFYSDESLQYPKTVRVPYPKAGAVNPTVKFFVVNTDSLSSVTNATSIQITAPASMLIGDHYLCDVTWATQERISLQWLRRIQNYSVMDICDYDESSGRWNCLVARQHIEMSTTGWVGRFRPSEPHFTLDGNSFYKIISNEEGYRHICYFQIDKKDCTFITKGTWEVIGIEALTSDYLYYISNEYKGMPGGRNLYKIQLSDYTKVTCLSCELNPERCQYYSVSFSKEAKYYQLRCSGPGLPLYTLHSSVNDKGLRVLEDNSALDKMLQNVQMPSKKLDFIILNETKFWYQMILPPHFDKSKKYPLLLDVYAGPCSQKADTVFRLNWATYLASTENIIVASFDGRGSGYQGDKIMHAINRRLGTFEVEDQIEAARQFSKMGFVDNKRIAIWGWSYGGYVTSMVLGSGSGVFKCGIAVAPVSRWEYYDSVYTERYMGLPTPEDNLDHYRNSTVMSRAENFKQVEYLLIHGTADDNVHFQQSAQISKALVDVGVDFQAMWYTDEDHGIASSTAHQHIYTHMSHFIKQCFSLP

Dipeptidyl peptidase 2 = Dipeptidyl peptidase 2 (Homo sapiens, UniProt Q9UHL4); assay: In vitro inhibitory concentration was measured against quiescent cell proline dipeptidase
[1] = Plasma clearance was measured in rat; type: ADME, organism-based; conditions: read-out: Clp
Summary of the method: (§1)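 Pharmacokinetics in rat, dog and monkey. Dosing was iv 1 mpk and po 2 mpk.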

[2] = Maximum concentration was measured in plasma of rat upon peroral dose of 2 mpk; type: ADME, organism-based; design: dose 2 mpk, route oral; conditions: po, 2 mg/kg; summary of the method: as §1
[3] = Plasma half-life was measured in plasma of rat; type: ADME, cell-free; summary of the method: as §1
[4] = Oral bioavailability in rat; type: ADME, organism-based; conditions: in vivo; summary of the method: as §1
[5] = Plasma half-life was measured in rat; type: ADME, organism-based; summary of the method: as §1
[6] = Plasma half-life was measured in dog; type: ADME, cell-free, Canis lupus familiaris; summary of the method: as §1
[7] = Maximum concentration in plasma of dog upon peroral dose of 2 mpk; type: ADME, organism-based, Canis lupus familiaris; design: dose 2 mpk, route oral; conditions: po, 2 mg/kg; summary of the method: as §1
[8] = Maximum concentration in plasma of rat upon peroral dose of 2 mpk; type: ADME, organism-based; design: dose 2 mpk, route oral; conditions: po, 2 mg/kg; summary of the method: as §1
[9] = Maximum concentration in plasma of monkey upon peroral dose of 2 mpk; type: ADME, organism-based; design: dose 2 mpk, route oral; conditions: cercopithecidae, po, 2 mg/kg; summary of the method: as §1
[10] = Plasma clearance was measured in dog; type: ADME, organism-based, Canis lupus familiaris; conditions: read-out: Clp; summary of the method: as §1
[11] = Plasma clearance was measured in monkey; type: ADME, organism-based; conditions: cercopithecidae, read-out: Clp; summary of the method: as §1
[12] = Oral bioavailability in dog; type: ADME, organism-based, Canis lupus familiaris; conditions: in vivo; summary of the method: as §1
[13] = Oral bioavailability in monkey; type: ADME, organism-based; conditions: cercopithecidae, in vivo; summary of the method: as §1
[14] = Plasma half-life was measured in monkey; type: ADME; conditions: cercopithecidae; summary of the method: as §1
[15] = Maximum concentration was measured in plasma of dog upon peroral dose of 2 mpk; type: ADME, organism-based, Canis lupus familiaris; design: dose 2 mpk, route oral; conditions: po, 2 mg/kg; summary of the method: as §1
[16] = Maximum concentration was measured in plasma of monkey upon peroral dose of 2 mpk; type: ADME, organism-based; design: dose 2 mpk, route oral; conditions: cercopithecidae, po, 2 mg/kg; summary of the method: as §1

SMILES | pIC50 (Dipeptidyl peptidase 9) | pIC50 (Dipeptidyl peptidase 4) | pIC50 (Dipeptidyl peptidase 2) | clearance [1] [mL/min/kg] | Cmax [2] [nM] | half-life [3] [h] | bioavailability [4] [%] | half-life [5] [h] | half-life [6] [h] | Cmax [7] [nM] | Cmax [8] [nM] | Cmax [9] [nM] | clearance [10] [mL/min/kg] | clearance [11] [mL/min/kg] | bioavailability [12] [%] | bioavailability [13] [%] | half-life [14] [h] | Cmax [15] [nM] | Cmax [16] [nM]
N[C@@H](CC(=O)N1CCNCC1)Cc1ccc(F)c(F)c1 |  | 5.51 |  |  |  |  |  |  |  |  |  |  |  |  |  |  |  |  | 
Cl.N[C@@H](CC(=O)N1CCn2c(nnc2C(F)(F)C(F)(F)F)C1)Cc1cc(F)c(F)cc1F | < 4.00 | 7.15 | 4.11 | 58 | 160 |  | 61 | 2.3 |  |  |  |  |  |  |  |  |  |  | 
Cl.N[C@@H](CC(=O)N1CCn2cnnc2C1)Cc1cc(F)c(F)cc1F | < 4.00 | 7.17 | < 5.00 | 40 | 30 |  | 3 | 1 |  |  |  |  |  |  |  |  |  |  | 
Cl.N[C@@H](CC(=O)N1CCn2c(nnc2C(F)(F)F)C1)Cc1cc(F)c(F)cc1F |  |  |  |  | 330 |  |  | 1.7 | 4.9 |  |  |  | 6 | 28 | 100 | 68 | 3.7 | 2200 | 330

Now from value to molecule:

pIC50 (Dipeptidyl peptidase 9) | pIC50 (Dipeptidyl peptidase 4) | pIC50 (Dipeptidyl peptidase 2) | clearance [1] [mL/min/kg] | Cmax [2] [nM] | half-life [3] [h] | bioavailability [4] [%] | half-life [5] [h] | half-life [6] [h] | Cmax [7] [nM] | Cmax [8] [nM] | Cmax [9] [nM] | clearance [10] [mL/min/kg] | clearance [11] [mL/min/kg] | bioavailability [12] [%] | bioavailability [13] [%] | half-life [14] [h] | Cmax [15] [nM] | Cmax [16] [nM] | SMILES
< 4.00 | 6.34 | < 5.00 |  |  |  |  |  |  |  |  |  |  |  |  |  |  |  |  | N[C@@H](CC(=O)N1CCn2cnnc2C1)Cc1ccc(F)c(F)c1
< 4.00 |  | < 4.00 | 43 | 190 | 1.6 | 51 |  |  |  |  |  |  |  |  |  |  |  |  | Cl.N[C@@H](CC(=O)N1CCn2c(nnc2C(F)(F)F)C1)Cc1cc(F)ccc1F
< 4.00 |  | 4.01 | 51 | 140 |  | 44 | 1.8 |  |  |  |  |  |  |  |  |  |  |  | Cl.N[C@@H](CC(=O)N1CCn2c(nnc2C(F)(F)F)C1)Cc1ccc(F)c(F)c1
< 4.00 | 6.99 | < 4.00 | 109 | 2 |  | 1 | 1.5 |  |  |  |  |  |  |  |  |  |  |  | Cl.N[C@@H](CC(=O)N1CCn2c(nnc2C(F)(F)C(F)(F)F)C1)Cc1cc(F)ccc1F
< 4.00 | 6.64 | 4.19 | 45 |  |  | 2 | 2.7 | 2.3 | 730 | 10 | 12 | 13 | 26 | 33 | 1 | 1.3 |  |  | CCc1nnc2n1CCN(C(=O)C[C@H](N)Cc1ccc(F)c(F)c1)C2.Cl
